ARFGAP1 inh = inhibitors of rat ARFGAP1; AID 651572; Arfgap1-stimulated ARF1 GTP hydrolysis, GDP FP detection; 0.26% of 360,000 active; inhibition, % at 16.5 µM;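 active = inhibition above a per-plate limit, mean inhibition of low control wells plus 3 SD, cut at about 25% in these data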
Target sequence (Q62848 1-136 limits assumed): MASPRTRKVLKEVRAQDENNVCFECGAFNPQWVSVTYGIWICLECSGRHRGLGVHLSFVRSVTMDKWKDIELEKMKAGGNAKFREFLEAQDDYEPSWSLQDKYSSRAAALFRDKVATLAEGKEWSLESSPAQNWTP
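material = rat Arfgap1 catalytic domain, aa 1-136 | also added = human ARF1(Δ1-17)-GTP substrate | compound dosing = one concentration, 16.5 µM, DMSO 1.26% | times = GTP hydrolysis reaction 2 h at 25 °C | measured by = FP, GDP Alexa 633 tracer displaced from anti-GDP antibody, 620/688 nm | evaluation = percent inhibition of Arfgap1-stimulated GTP hydrolysis | replication = single well per compound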
V-ATPase pH = regulators of yeast V-ATPase proton transport; AID 504577; S. cerevisiae, pHLuorin cytosolic pH fluorescence; 0.37% of 350,000 active; response, % at 10 µM; in the data active = response mostly above about 7.3%, no sharp cut-off; inactive = mostly below about 5.4%; note: actives read high
CendR NRP1 mod = modulators of CendR peptide binding to human neuropilin-1 | FAM-RPARPAR peptide binding to NRP-1, fluorescence polarization | inhibition, % at 25 µM | 0.85% of 360,000 active;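 active = inhibition or corrected inhibition above about 18%, plus a signal ratio from 0.5 to 1.5, limit read from the data, passing the limit was not always enough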
Exocytosis inh = blocks lytic granule exocytosis; TALL-104 LAMP-1 surface exposure, flow cytometry; cells stimulated with thapsigargin and PMA; inhibition, % at 10 µM; 0.66% of 360,000 active;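 active = inhibition above about 55%, limit read from the data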
ASAP1 GAP inh = inhibitors of human ASAP1 ArfGAP activity; ASAP1-stimulated ARF1 GTP hydrolysis, GDP FP detection; 0.19% of 360,000 active; AID 624377; Q9ULH1; inhibition, % at 16.5 µM; in the data active = inhibition above about 25%
Target sequence (Q9ULH1 325-724 limits assumed): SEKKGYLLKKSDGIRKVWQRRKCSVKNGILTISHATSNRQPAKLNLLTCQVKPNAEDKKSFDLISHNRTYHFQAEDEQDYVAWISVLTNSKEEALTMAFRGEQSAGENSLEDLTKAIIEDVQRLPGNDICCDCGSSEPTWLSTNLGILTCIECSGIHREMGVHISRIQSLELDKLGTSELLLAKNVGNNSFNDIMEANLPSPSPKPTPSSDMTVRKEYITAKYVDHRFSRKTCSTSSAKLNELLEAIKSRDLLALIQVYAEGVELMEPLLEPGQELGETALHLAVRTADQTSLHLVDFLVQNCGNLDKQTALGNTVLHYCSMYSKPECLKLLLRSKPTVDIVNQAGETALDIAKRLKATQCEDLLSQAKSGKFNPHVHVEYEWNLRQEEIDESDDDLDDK
Numbers stand for hits; - = inactive; ? = inconclusive; . = no result given. Shown are actives, neighbours in structure and some others; about 2.2% of the full set was active somewhere.

SMILES | ARFGAP1 inh | V-ATPase pH | CendR NRP1 mod | Exocytosis inh | ASAP1 GAP inh
C=CCOc1ccc(/C=C/C(=O)OCC(=O)NCC(=O)Nc2c(C)cc(C)cc2C)cc1 | - | - | - | - | -
CC(CCN1CCOCC1)c1ccccc1 (configuration not stated) | - | - | - | - | -
CCOC(=O)[C@]12CCCC=C1N(CCc1ccc(OC)c(OC)c1)C(=O)[C@H](CC(=O)N1CCN(C(=O)C3CC3)CC1)C2 | - | . | - | - | -
O=C(CSc1nc(=O)n(CCCN2CCOCC2)c2c1CCC2)Nc1ccc(F)cc1F | - | - | - | - | -
O=c1c(-n2cncn2)c[nH]n1-c1cccc(Cl)n1 | - | - | 18.5 | - | -
O=C(NCCN1CCNC1=O)c1ccc2sc([C@@H]3O[C@H](CO)[C@H](O)[C@H](O)[C@H]3O)nc2c1 | - | . | - | - | -
Cc1cc(C(=O)CSc2cccc[n+]2[O-])c(C)n1-c1ccc(OC(F)F)cc1 | - | - | - | - | -
Cc1cc(N2CCOCC2)nc(N2CCOCC2)n1 | - | - | - | - | -
O=C(/C=C/c1ccc(F)cc1)Nc1cc(S(=O)(=O)N2CCOCC2)ccc1N1CCCC1 | - | - | - | - | -
COc1ccc2c(n1)Sc1nc3ccccc3nc1N2 | - | - | - | 62 | -
O=C(N/N=C/c1cn(-c2ccccc2)nc1-c1cc2ccccc2o1)c1cccnc1 | - | - | - | 75 | -
O=C(CCC1CCN(Cc2nccs2)CC1)Nc1ccccc1 | - | - | - | - | -
Cc1ccc(/C=N/Nc2cc(C)nc(NCc3ccccc3)n2)cc1 | - | - | - | 88 | -
Cc1ccc(-c2ccc(C(=O)NCc3ccccc3)o2)c2ccccc12 | - | - | - | - | -
Cc1cccc(-c2nnn3c2nc(NCCc2ccc(S(N)(=O)=O)cc2)c2ccccc23)c1 | - | - | - | - | -
O=S1(=O)CCC(N(N=Cc2ccco2)c2ccccc2)C1 (configuration not stated) | - | . | . | . | -
COc1cc2nc(Nc3ccc(C)c(C)c3)nc(N)c2cc1OC | - | - | - | ? | -
O=C(NCC12CC3CC(CC(C3)C1)C2)c1nn2cccnc2c1Cl | - | 29.5 | - | - | -
Cc1cc(SCC(=O)c2cc(C)n(C)c2C)nc2ccccc12 | - | - | 42 | - | -
O=[N+]([O-])c1ccc(C=Nc2ccc(Cl)c([N+](=O)[O-])c2)s1 | - | 145.2 | - | - | -
Cc1sc2ncnc(N/N=C/c3cccc(O)c3)c2c1C | - | - | - | - | -
CCC(C)[C@H]1COCCS(=O)(=O)N1Cc1ccccc1F (some centres not stated) | - | - | - | - | -
COc1cccc(CNC(=O)[C@H]2CCCN2C(=O)[C@H]2CCCN2C(=O)c2ccc(C)cc2)c1 | - | . | . | . | -
CC1CCc2nc3ccccc3c(C(=O)OCC(=O)N3CCc4ccccc43)c2C1 (configuration not stated) | - | 16 | - | - | -
COc1ccccc1OCCC(=O)NNC(=O)c1ccccc1F | - | - | - | - | -
SMILES | ARFGAP1 inh | V-ATPase pH | CendR NRP1 mod | Exocytosis inh | ASAP1 GAP inh
COc1ccc(/C=C2\C(=O)NCC(=O)N2Cc2ccccc2)cc1 | - | - | - | - | -
c1ccc(Cn2c(CNc3nc4ccccc4n3CCN3CCCCC3)nc3ccccc32)cc1 | - | - | 30 | - | -
COc1ccc(-c2ccc3c(n2)CCCN3S(=O)(=O)c2ccccc2)cc1 | - | . | . | . | -
O=C1/C(=C/c2ccccc2[N+](=O)[O-])COc2ccccc21 | - | - | - | 83.8 | -
COc1ccc(Oc2cccc3c2S(=O)(=O)N(C2CC2)C[C@@H](COCc2ccccc2)O3)cc1 | - | . | . | . | -
O=C(CSc1nnc(-c2cccs2)o1)OC1CCCCC1 | - | - | 33.7 | - | -
CCCCCCC12C(=Cc3cc4c(cc31)OCCO4)c1cc(OC)c(OC)cc1C(CC(=O)NCc1ccccc1)N2C(=O)OC (configuration not stated) | - | . | . | . | -
COc1ccccc1C(=O)Nc1ccccc1N1CCCCC1 | - | - | - | 67 | -
COc1ccc(N=C2S/C(=C\c3ccc(N4CCOCC4)o3)C(=O)N2CCc2c[nH]c3ccccc23)cc1 | . | - | - | 82.1 | .
C=CCc1c(OC(C)=O)c2ccccc2n(C)c1=O | - | - | 25 | - | -
O=S(=O)(c1ccccc1)N1CCCc2nc(-c3ccc(Br)cc3)ccc21 | - | . | . | . | -
COc1ccc(OC)c(N2C(=O)c3cccnc3C2=O)c1 | - | - | - | - | -
C/C(=N\Nc1ncnc2sc(C)c(C)c12)c1ccccn1 | - | 70 | - | - | -
C(=Cc1nc2ccccc2o1)c1ccc2c(c1)OCO2 | - | - | 26 | - | -
O=C1OCC2=C1C(c1ccccc1)CC(=O)N2c1ccc(F)cc1 (configuration not stated) | - | - | - | - | -
N#Cc1c(Nc2ccc(Cl)cc2)s[nH]c1=O | - | - | - | 83 | -
Cc1cc(N2CCOCC2)c2c(N)cc(C)c(C)c2n1 | - | - | 22.4 | - | -
O=C1CC/C=C\C[C@@H](CC(=O)N(CCO)Cc2ccccc2)C(=O)NCCO1 | - | - | 25.7 | - | -
Nn1c(SCc2ccccc2)nc2c(cnn2-c2ccccc2)c1=O | - | - | 22 | - | -
C[n+]1ccc(C(=O)Nc2ccccc2Cl)cc1 | - | - | - | - | -
CCCCCCN1C[C@H](n2cc(C3CC3)nn2)[C@@H](O)C[C@@H]1c1ccc(OC)cc1 | - | - | - | - | -
CN(Cc1nc2ccccc2c(=O)[nH]1)C(=O)COc1ccccc1Cc1ccccc1 | - | - | 31 | - | -
C=CCN=C1NC(c2ccc(Cl)cc2)C(C(=O)OC)=C(C)N1C (configuration not stated) | - | . | . | . | -
C[C@H]1CN([C@@H](C)CO)C(=O)CCCn2nncc2CO[C@@H]1CN(C)Cc1ccc2cccnc2c1 | - | . | . | . | -
CCOc1ccccc1N(C(=O)c1snc(C(N)=O)c1N)C(C(=O)NC1CCCC1)c1ccco1 (configuration not stated) | - | - | - | - | -
Cn1nc(C(=O)NCC(c2cccs2)N2CCOCC2)c2ccccc2c1=O (configuration not stated) | - | - | 27 | - | -
Cc1ccccc1NP1(=O)OCCCN1Cc1ccccc1Cl (configuration not stated) | - | - | - | - | -
O=[N+]([O-])c1ccc(-n2nnnc2CN2CCCCC2)cc1 | - | - | 24 | - | -
